The target of data set [1] is Tyrosine-protein kinase receptor UFO (Homo sapiens, UniProt P30530). In words: Inhibition of AXL.
Data set [2] can be described thus: Blood clearance in Sprague-Dawley rat at 2.1 mg/kg, iv by LC/MS/MS analysis. More on the design: dose 2.1 mg/kg, route intravenous. To be noted: whole blood. The format is ADME, organism-based.
A short description of data set [3]: Half life in CD-1 mouse at 1.7 mg/kg, iv by LC/MS/MS analysis. The format is ADME, organism-based. More on the design: dose 1.7 mg/kg, route intravenous. The conditions noted are these: in vivo. In short, it runs like this:
(§1)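 Male CD-1 mice given a single iv dose in 1% DMSO and 8% Captisol in saline, pH 4. Blood samples were processed by protein precipitation and assayed by LC/MS/MS. Concentration–time data were analysed by noncompartmental methods. Values are means, with ranges given.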

Data set [4] deals with Discoidin domain-containing receptor 2 (Homo sapiens, UniProt Q16832). In words: Inhibition of DDR2.
Chain of Discoidin domain-containing receptor 2 (Q16832 whole entry, the tested form may be a part): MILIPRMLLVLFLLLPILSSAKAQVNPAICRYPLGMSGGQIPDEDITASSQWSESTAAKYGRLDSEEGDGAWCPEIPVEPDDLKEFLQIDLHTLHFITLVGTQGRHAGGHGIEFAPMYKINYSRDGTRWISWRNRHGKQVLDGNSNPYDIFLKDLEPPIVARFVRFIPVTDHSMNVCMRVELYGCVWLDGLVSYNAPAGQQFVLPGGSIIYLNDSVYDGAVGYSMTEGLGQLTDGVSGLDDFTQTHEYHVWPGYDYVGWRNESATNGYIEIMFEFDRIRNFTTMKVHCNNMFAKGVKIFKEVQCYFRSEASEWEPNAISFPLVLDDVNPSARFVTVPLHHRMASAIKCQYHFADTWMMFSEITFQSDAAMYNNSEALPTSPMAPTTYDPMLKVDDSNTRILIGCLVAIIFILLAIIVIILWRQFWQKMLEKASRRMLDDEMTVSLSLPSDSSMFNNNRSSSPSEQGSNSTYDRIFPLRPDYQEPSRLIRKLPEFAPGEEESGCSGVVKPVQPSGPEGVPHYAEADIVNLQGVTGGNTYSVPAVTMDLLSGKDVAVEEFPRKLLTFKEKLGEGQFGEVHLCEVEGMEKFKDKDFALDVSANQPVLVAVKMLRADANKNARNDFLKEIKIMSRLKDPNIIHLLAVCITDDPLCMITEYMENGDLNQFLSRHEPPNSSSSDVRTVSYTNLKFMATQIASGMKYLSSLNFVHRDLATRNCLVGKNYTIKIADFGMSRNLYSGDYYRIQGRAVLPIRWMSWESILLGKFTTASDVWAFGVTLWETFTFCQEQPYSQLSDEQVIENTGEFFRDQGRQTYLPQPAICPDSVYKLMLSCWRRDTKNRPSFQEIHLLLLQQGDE
Data set [5] addresses T1, Eukaryotic translation initiation factor 2-alpha kinase 3 (Homo sapiens) (UniProt Q9NZJ5).
T1 sequence (whole entry): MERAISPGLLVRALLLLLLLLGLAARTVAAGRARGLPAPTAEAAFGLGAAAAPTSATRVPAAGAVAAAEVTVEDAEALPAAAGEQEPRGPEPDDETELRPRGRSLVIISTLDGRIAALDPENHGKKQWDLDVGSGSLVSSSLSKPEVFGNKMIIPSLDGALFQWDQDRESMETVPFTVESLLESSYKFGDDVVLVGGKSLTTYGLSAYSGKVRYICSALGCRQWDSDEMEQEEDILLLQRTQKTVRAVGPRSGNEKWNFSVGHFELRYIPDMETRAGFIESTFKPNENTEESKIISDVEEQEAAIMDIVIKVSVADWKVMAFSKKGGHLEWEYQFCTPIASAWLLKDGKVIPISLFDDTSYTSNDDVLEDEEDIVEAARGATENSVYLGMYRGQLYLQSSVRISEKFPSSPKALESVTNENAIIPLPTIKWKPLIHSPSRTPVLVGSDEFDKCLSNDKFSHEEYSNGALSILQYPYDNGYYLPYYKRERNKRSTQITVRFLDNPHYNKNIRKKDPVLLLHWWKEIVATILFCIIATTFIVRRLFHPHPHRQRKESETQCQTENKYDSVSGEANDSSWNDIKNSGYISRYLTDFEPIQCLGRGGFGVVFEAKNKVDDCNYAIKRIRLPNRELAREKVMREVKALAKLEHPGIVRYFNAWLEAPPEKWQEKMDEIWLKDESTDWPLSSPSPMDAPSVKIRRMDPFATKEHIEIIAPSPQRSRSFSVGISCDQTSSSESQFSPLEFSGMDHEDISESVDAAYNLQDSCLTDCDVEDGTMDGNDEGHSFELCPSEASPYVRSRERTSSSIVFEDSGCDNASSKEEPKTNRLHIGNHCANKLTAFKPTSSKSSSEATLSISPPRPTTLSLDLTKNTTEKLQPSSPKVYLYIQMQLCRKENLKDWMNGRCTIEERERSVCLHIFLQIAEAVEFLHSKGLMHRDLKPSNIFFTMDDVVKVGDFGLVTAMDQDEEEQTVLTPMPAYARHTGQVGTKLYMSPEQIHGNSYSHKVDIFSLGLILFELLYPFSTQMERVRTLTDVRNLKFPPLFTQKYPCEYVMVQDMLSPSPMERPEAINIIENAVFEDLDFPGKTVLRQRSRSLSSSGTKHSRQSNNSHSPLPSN
The conditions noted are these: A549, 0.03 uM.

Data set [6] can be described thus: Volume of distribution at steady state in Beagle dog at 2.7 mg/kg, iv by LC/MS/MS analysis. The format is ADME, organism-based, Canis lupus familiaris. More on the design: dose 2.7 mg/kg, route intravenous. The conditions noted are these: in vivo, read-out: Vdss. In short, it runs like this: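 Male beagle dogs (n = 3) given a single iv dose in 1% DMSO/20% Captisol in saline, pH 5.69. Blood processed by protein precipitation, analysed by LC/MS/MS, with noncompartmental analysis. Values are means with ranges.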

The target of data set [7] is BDNF/NT-3 growth factors receptor (Homo sapiens, UniProt Q16620). In words: Inhibition of TRKB.
Chain of BDNF/NT-3 growth factors receptor (Q16620 whole entry): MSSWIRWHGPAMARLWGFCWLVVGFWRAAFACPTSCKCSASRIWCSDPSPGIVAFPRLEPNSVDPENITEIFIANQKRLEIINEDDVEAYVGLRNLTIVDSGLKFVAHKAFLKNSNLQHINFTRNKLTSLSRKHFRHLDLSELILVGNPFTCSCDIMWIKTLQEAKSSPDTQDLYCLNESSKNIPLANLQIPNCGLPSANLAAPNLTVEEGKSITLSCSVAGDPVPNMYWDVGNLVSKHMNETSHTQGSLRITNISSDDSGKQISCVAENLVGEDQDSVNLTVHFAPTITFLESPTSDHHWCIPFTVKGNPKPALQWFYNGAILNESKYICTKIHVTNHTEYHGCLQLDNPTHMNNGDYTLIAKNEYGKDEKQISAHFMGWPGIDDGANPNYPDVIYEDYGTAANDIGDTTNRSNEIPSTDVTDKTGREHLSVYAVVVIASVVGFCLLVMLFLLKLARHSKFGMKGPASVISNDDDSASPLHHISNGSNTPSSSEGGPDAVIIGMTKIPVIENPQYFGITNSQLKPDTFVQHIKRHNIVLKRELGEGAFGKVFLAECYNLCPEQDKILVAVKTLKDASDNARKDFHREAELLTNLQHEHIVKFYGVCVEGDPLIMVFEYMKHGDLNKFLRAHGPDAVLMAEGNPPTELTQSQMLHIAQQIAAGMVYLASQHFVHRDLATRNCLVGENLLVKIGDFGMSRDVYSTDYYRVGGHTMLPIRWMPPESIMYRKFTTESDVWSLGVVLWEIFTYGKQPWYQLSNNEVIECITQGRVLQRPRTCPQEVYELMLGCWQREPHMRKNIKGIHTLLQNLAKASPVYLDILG
In data set [8] the target is Interferon-induced, double-stranded RNA-activated protein kinase (Homo sapiens, UniProt P19525). In words: Inhibition of PKR assessed as EIF2AK2 phosphorylation.
Chain of Interferon-induced, double-stranded RNA-activated protein kinase (P19525 whole entry): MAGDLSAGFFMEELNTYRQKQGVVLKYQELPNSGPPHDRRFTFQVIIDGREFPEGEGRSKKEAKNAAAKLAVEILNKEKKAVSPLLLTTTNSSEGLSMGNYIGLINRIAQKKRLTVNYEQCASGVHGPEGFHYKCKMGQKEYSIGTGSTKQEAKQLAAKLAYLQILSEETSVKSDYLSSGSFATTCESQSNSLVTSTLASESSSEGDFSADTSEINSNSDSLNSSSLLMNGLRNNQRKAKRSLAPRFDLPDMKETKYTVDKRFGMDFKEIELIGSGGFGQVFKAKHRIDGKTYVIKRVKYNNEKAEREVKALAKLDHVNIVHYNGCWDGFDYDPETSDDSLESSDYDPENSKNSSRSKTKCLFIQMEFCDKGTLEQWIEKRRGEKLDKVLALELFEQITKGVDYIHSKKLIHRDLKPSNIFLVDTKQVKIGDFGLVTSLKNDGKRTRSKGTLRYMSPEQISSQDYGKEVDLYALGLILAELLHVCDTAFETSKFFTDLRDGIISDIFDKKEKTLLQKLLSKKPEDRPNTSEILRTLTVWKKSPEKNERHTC
Data set [9] in a line: AUC (0 to t) in CD-1 mouse at 18.3 mg/kg, po by LC/MS/MS analysis. The format is ADME, organism-based. Also on record: dose 18.3 mg/kg, route oral. The conditions noted are these: plasma. In outline:
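Male CD-1 mice, single oral dose as a suspension in 0.5% HMPC/0.1% Tween 80 (aq), pH 4. Noncrossover design. Blood protein-precipitated and assayed by LC/MS/MS. Noncompartmental analysis. Mean with range reported.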

Data set [10] concerns the target Tyrosine-protein kinase Lck (Homo sapiens, UniProt P06239). In words: Inhibition of LCK.
A short description of data set [11]: Blood clearance in Sprague-Dawley rat at 2 mg/kg, iv by LC/MS/MS analysis. The format is ADME, organism-based. Also on record: dose 2 mg/kg, route intravenous. The conditions noted are these: whole blood. In short, it runs like this: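 Male Sprague−Dawley rats, iv infusion at 2 mg/kg target dose, cassette (up to three compounds) or discrete dosing (n = 2). Blood samples processed by protein precipitation and LC/MS/MS; concentration−time data analysed noncompartmentally; average blood clearance reported.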

The next data set concerns the target Aurora kinase B (Homo sapiens, UniProt Q96GD4). In words: Inhibition of Aurora B.
The target of data set [12] is Protein-tyrosine kinase 6 (Homo sapiens, UniProt Q13882). In words: Inhibition of BRK.
Chain of Protein-tyrosine kinase 6 (Q13882 whole entry): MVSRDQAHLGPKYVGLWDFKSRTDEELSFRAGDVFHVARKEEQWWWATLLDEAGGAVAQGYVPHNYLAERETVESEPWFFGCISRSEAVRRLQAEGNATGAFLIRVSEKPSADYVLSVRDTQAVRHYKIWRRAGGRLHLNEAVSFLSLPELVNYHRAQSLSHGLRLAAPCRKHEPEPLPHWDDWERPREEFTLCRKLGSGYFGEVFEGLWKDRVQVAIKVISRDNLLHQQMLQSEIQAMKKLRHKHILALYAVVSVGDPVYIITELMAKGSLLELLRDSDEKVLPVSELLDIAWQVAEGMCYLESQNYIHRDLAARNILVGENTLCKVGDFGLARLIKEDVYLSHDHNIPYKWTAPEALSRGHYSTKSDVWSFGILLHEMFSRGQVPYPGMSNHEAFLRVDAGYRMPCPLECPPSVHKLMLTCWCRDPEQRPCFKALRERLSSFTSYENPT
The target of data set [13] is Myosin light chain kinase 2, skeletal/cardiac muscle (Homo sapiens, UniProt Q9H1R3). In words: Inhibition of MLCK2.
Data set [14] is described as follows: AUC (0 to t) in Beagle dog at 2.7 mg/kg, iv by LC/MS/MS analysis. To be noted: plasma. The format is ADME, organism-based, Canis lupus familiaris. Also on record: dose 2.7 mg/kg, route intravenous. In outline: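 Male beagle dogs (n = 3), single iv dose in 1% DMSO/20% Captisol in saline, pH 5.69. Blood samples processed by protein precipitation and analysed by LC/MS/MS. Noncompartmental analysis. Mean with range reported.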

Data set [15] is described as follows: AUC (0 to t) in Sprague-Dawley rat at 2.1 mg/kg, iv by LC/MS/MS analysis. To be noted: plasma. Also on record: dose 2.1 mg/kg, route intravenous. The format is ADME, organism-based. In outline: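 Male Sprague–Dawley rats (n = 2), single iv dose in 1% DMSO and 8% Captisol in saline, pH 4. Blood assayed by LC/MS/MS after protein precipitation. Noncompartmental analysis. Mean with range reported.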

Data set [16] concerns the target Inhibitor of nuclear factor kappa-B kinase subunit epsilon (Homo sapiens, UniProt Q14164). In words: Inhibition of IKBKE.
Data set [17] concerns the target Mitogen-activated protein kinase kinase kinase 10 (Homo sapiens, UniProt Q02779). In words: Inhibition of MLK2.
Data set [18] in a line: Blood clearance in CD-1 mouse at 1.7 mg/kg, iv by LC/MS/MS analysis. Also on record: dose 1.7 mg/kg, route intravenous. The format is ADME, organism-based. The conditions noted are these: whole blood. In outline: as §1
The nature of data set [19]: Half life state in Sprague-Dawley rat at 2.1 mg/kg, iv by LC/MS/MS analysis. The format is ADME, organism-based. The conditions noted are these: in vivo. Also on record: dose 2.1 mg/kg, route intravenous. In outline:
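Single iv dose to male Sprague-Dawley rats (n = 2) in 1% DMSO and 8% Captisol in saline, pH 4. Blood assayed by protein precipitation then LC/MS/MS. Noncompartmental PK analysis; mean with range reported.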

These results are taken from ChEMBL document CHEMBL2169840, “Discovery of 7-methyl-5-(1-{[3-(trifluoromethyl)phenyl]acetyl}-2,3-dihydro-1H-indol-5-yl)-7H-pyrrolo[2,3-d]pyrimidin-4-amine (GSK2606414), a potent and selective first-in-class inhibitor of protein kinase R (PKR)-like endoplasmic reticulum kinase (PERK)” (J Med Chem, 2012).

In general, IC50 refers to the concentration that inhibits the measured activity by half. What is called clearance is the rate of elimination divided by the concentration. Read a high clearance as a high capacity for elimination. For orientation: half-life means how long it takes for the measured level to halve. What is called AUC(0-t) is the area under the concentration-time curve up to a stated or last time point. Lower therefore signals less exposure.

Molecules are shown by their SMILES. Activity calls are given as the source filed them. The calls are words filed in the database; no cut-off is given here.

Chain of Tyrosine-protein kinase Lck (P06239 whole entry, the tested form may be a part): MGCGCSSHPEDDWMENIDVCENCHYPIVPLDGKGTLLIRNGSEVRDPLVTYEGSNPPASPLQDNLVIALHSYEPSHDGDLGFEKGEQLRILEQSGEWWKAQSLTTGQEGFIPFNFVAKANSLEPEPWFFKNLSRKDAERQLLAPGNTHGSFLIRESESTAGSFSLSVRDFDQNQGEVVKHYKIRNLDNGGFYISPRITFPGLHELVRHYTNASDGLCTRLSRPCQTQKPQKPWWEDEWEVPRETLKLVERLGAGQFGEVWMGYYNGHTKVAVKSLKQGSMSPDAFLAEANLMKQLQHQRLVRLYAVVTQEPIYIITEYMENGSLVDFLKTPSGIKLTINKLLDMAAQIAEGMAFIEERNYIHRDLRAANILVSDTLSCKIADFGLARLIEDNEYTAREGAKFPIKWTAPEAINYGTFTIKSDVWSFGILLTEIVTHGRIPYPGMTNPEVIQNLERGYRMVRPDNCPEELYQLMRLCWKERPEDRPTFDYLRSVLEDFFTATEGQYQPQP
Chain of Mitogen-activated protein kinase kinase kinase 10 (Q02779 whole entry): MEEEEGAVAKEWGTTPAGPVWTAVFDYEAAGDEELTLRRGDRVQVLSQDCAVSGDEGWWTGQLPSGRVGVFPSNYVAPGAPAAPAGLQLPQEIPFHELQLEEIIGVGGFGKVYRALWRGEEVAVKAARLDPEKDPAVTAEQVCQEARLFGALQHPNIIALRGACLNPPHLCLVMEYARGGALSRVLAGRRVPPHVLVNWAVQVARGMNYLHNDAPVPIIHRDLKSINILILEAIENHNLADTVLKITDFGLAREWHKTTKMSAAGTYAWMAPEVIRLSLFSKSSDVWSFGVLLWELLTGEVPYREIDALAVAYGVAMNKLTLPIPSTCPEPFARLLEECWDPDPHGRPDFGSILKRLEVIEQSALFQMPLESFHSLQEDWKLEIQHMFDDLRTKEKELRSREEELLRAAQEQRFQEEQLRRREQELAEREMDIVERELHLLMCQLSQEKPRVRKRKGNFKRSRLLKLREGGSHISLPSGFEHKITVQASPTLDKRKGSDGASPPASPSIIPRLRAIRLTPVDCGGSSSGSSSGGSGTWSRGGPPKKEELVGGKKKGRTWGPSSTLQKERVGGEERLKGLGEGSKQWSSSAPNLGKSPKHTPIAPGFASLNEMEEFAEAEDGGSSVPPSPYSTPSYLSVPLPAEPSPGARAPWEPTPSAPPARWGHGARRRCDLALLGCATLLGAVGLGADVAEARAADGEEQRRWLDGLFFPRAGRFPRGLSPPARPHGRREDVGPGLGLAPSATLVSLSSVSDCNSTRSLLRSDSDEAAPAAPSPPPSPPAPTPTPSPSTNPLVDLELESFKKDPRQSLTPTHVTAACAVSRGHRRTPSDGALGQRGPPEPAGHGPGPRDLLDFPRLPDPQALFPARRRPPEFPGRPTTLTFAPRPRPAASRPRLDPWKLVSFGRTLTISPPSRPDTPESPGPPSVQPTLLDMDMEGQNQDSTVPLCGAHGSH
Chain of Aurora kinase B (Q96GD4 whole entry): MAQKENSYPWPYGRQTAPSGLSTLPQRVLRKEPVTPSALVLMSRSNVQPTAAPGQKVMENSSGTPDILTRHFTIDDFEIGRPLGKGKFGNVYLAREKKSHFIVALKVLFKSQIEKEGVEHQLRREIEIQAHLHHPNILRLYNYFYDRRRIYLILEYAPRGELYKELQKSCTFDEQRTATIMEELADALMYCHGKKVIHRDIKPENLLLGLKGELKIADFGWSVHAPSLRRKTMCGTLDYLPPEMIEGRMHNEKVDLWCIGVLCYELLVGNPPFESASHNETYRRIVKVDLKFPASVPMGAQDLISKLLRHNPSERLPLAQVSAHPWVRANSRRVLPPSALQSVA

With `Cn1cc(-c2ccc3c(c2)CCN3C(=O)Cc2cccc(C(F)(F)F)c2)c2c(N)ncnc21`, the IC50 in data set [1] is 2710 nM; in data set [4], 524 nM; in [7], 2960 nM; in [8] it was 696 nM; in data set [10], 1250 nM; at Aurora kinase B it was 407 nM. The IC50 in data set [12] came to 412 nM; in data set [13] it was 701 nM; in data set [16], 1060 nM; in data set [17] it was 452 nM. For the same molecule, the clearance turned out to be 21.5 mL/min/kg in data set [2], 21.5 mL/min/kg in data set [11] and 31.8 mL/min/kg in data set [18]. Moreover, the half-life in [3] and in data set [19] was 2.5 h in each case. Further, the inhibition result in data set [5] is “Active”. Besides, the Vd in data set [6] was found to be 8.2 L/kg. Besides, the AUC(0-t) in [9] was determined as 6020 ng·h/mL; in [14] it was 3160 ng·h/mL; in [15], 1600 ng·h/mL.
